Compound activity deposited in PubChem by several laboratories.
PKD1 inh = inhibitors of human PKD1 kinase, biochemical, fluorescence polarization | AID 797, 2007 | 0.056% of 200,000 active | PKD1 kinase fluorescence polarization assay | inhibition, % (test concentration not listed) | Serine/threonine-protein kinase D1 (Homo sapiens), Q15139; in the data active = inhibition above about 50%
Target sequence (Q15139 whole entry, looked up): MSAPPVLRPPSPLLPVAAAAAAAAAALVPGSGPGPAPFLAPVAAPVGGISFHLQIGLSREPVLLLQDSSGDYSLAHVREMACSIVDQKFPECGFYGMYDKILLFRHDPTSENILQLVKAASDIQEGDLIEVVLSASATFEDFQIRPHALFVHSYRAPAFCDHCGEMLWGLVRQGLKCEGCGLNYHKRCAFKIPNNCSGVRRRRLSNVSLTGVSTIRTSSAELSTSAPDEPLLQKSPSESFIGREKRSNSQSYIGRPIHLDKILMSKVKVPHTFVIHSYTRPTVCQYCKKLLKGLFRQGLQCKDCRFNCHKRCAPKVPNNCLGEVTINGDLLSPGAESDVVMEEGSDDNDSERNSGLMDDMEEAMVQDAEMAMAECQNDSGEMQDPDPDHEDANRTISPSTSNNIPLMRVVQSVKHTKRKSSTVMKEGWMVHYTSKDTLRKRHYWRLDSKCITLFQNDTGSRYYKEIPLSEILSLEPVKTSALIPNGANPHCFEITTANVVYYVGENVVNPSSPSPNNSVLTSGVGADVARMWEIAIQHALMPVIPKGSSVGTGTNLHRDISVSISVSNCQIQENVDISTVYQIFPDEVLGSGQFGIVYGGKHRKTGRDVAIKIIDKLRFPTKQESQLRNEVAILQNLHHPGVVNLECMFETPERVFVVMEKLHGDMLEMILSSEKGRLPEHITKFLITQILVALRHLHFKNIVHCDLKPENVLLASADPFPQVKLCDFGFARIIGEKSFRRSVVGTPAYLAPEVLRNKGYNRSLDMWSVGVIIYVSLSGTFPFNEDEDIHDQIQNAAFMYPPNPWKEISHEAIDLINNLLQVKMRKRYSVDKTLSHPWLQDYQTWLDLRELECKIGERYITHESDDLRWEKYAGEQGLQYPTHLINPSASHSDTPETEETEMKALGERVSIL
ABCG2 block = ABCG2 efflux pump inhibitors, primary screen, multiplex with ABCB1, IgMXP3 cells, flow cytometry; Broad substrate specificity ATP-binding cassette transporter ABCG2 (Homo sapiens), Q9UNQ0; JC-1 efflux; inhibition, % at 6.6 µM; 0.1% of 190,000 active; AID 1325, 2008;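 active = inhibition above 80%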;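 note: 0% = DMSO and 100% = nicardipine control wells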
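Incubation: cells with compound and JC-1, 10 min at 25 °C, rotating, no wash / Test system: IgMXP3 (ABCG2) plus far-red-tagged CCRF-Adr (ABCB1) cells / Compound dosing: one concentration, 6.6 µM final / Also added: JC-1 fluorescent substrate / Evaluation: efflux inhibition in percent versus controls / Detection: flow cytometry, 530 nm JC-1 signal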
MT stabilize HCS = microtubule stabilizers in HeLa cells, primary screen, imaging, high-content imaging | HeLa tubulin immunostaining HCS, 24 h; share of cells brighter than vehicle mean+2SD | % tubulin-high responders, % at 10 µM | 0.83% of 200,000 active;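 active = plate Z-score above 3 for both tubulin-high and condensed-nucleus cell shares, with cell loss under 80%, at 10 µM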;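 note: anti alpha tubulin signal scored within the nucleus-defined area of each cell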
ABCB1 block = ABCB1 efflux pump inhibitors, primary screen, cell-based, multiplex, flow cytometry, ABCG2 counter-screen. ATP-dependent translocase ABCB1 (Homo sapiens), P08183. inhibition, % at 6.6 µM. CCRF-Adr cells, JC-1 efflux. 0.067% of 190,000 active; in the data active = inhibition above about 40%;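 note: 0% = vehicle and 100% = reference inhibitor; higher value means more JC-1 retained so stronger ABCB1 efflux block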
b-catenin transl = modulators of beta-catenin nuclear translocation, primary screen, imaging, HeLa cells, immunofluorescence, high-content; nuclear translocation activity, % at 5 µM; 0.3% of 190,000 active;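 active = nuclear translocation activity above 50% at 5 µM, with a well cell count of 50 or more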;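 note: per-cell ratio of nuclear to cytoplasmic median beta-catenin stain intensity; plate controls were DMSO negative control for no effect and GSK-3 inhibitor IX positive control for full effect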
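System: Human HeLa cells, endogenous beta-catenin | Compound dosing: 5 µM primary, 0.02–20 µM confirmation | Timing: 24 h compound exposure at 37°C, 5% CO2 | Measured by: Fluorescence imaging of beta-catenin antibody stain plus DAPI | Read-out basis: % activation of per-cell nuclear versus cytoplasmic median beta-catenin signal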
* hit, by the source's call; nt = no result shown. Rows were chosen to be rich in hits. Some 1% of all compounds tested hit in one or more screens of this group.

SMILES	PKD1 inh	ABCG2 block	MT stabilize HCS	ABCB1 block	b-catenin transl
C#CCn1cc(/C=N/NC(=O)c2cc3ccccc3o2)c2ccccc21	0	-4	27*	0	2
O=C(NCc1ccco1)C1CC(c2c(Cl)cccc2Cl)=NO1 (configuration not stated)	-13	1	11	0	0
COc1cc(OC)c(C2=NOC(C(=O)NCc3cccs3)C2)cc1Cl (configuration not stated)	4	11	19*	2	24
COc1ccc(-c2cn3cc(Br)cnc3n2)cc1	-3	17	20*	0	1
Cc1ccc(Nc2nc(-c3sc(NC(=O)c4cccc(Cl)c4)nc3C)cs2)cc1	-2	-2	3	0	nt
Cc1ncc(CO)c(/C=N/NC(=O)c2cc3c(s2)CCCC3)c1O	2	-2	7	-1	0
CCc1ccc(CCC(=O)Nc2sc3c(c2C#N)CCCC3)o1	4	2	17*	0	64*
COc1ccccc1/C=C/C(=O)Nc1ccc2c(c1)OCCO2	0	-1	24*	0	73*
NNC(=O)c1sccc1OCc1ccc(F)cc1	-15	-2	2	-1	8
Cc1cccc(NC(=S)N2CCN(c3cc(C)ccc3C)CC2)c1	5	4	4	0	2
COc1ccc(NC(=O)Cn2nnc(-c3ccccc3NC(=O)c3cccs3)n2)cc1	8	2	19*	0	-1
O=C(O)c1nccnc1C(=O)Nc1ccccc1-c1ccccc1	nt	nt	nt	nt	-2
COc1ccc(COc2ccsc2C(=O)Nc2ccc(Cl)cc2)cc1	4	11	1	1	-1
COCCSc1nnc(NC(=O)c2ccc(OC)c([N+](=O)[O-])c2)s1	-8	8	2	1	-2
CC(=O)c1c(C)[nH]c(C(=O)CN2C(=O)NC(C)(CCC(C)C)C2=O)c1C (configuration not stated)	-5	1	1	0	-4
CCN(CC)S(=O)(=O)c1ccc2oc(C(=O)O)c(C)c2c1	-3	8	1	0	nt
CCN(CC)S(=O)(=O)c1ccc2oc(C(=O)NC(C)C)c(C)c2c1	-9	94*	1	9	nt
Cc1nnc2sc(SCC(=O)Nc3cccc(Cl)c3)nn2c1=O	-3	5	4	1	-2
O=C(CC(c1ccccc1)c1ccccc1)Nc1ccc(Cl)cn1	-14	4	53*	0	-4
COc1ccc(N2CCc3c(C)nc4c(OC)cccc4c32)cc1	-4	1	26*	1	104*
COc1ccc(C2c3c(-c4ccccc4O)n[nH]c3C(=O)N2CCc2ccc(OC)c(OC)c2)cc1 (configuration not stated)	-2	30	2	13	nt
O=C(Nc1ccc2ccccc2c1)N1CCCN(CCOc2ccccc2)CC1	nt	nt	nt	nt	-2
Cc1cc(C(F)F)n2ncc(C(=O)NCc3ccccc3F)c2n1	-2	-4	1	0	nt
CC1(C)Cc2nc3sc4c(SCC(=O)NCc5ccco5)ncnc4c3cc2CO1	-5	11	29*	0	59*
Cc1cc(C)n(-c2nnc(C)n2/N=C/c2ccco2)n1	1	0	1	0	nt
SMILES	PKD1 inh	ABCG2 block	MT stabilize HCS	ABCB1 block	b-catenin transl
COc1cc2c(cc1NC(=O)c1cccc(S(=O)(=O)N(C)C)c1)oc1ccccc12	10	-1	3	-9	-4
O=C(COC(=O)CCCN1C(=O)c2cccc3cccc(c23)C1=O)Nc1cccc(Br)c1	8	-4	13*	1	nt
Fc1ccc(-n2ncc3c(SCc4cccnc4)ncnc32)cc1	5	5	4	3	-5
CSc1nc(C)cc(OCC(=O)N/N=C/c2ccccc2O)n1	-2	13	17*	1	94*
Cc1cc(NC(=O)COC(=O)c2ccc(S(=O)(=O)N3CCCC3)cc2)no1	-2	3	6	0	-6
COc1ccc(N(CC(=O)Nc2cc(Cl)ccc2OC)S(=O)(=O)c2c(C)noc2C)cc1	-1	54	16*	15	0
C=CCN1C(=O)C(Cc2ccc(OCC)cc2)S/C1=N\N=C\c1cccs1 (configuration not stated)	-14	0	4	0	0
O=C(NNC(=O)c1ccccc1[N+](=O)[O-])Nc1ccc(Cl)cc1	-4	15	3	1	-3
CN1C/C(=C/c2cccnc2)C(=O)/C(=C/c2cccnc2)C1	-6	-2	53*	0	2
N#Cc1c(N)nc2c(c1-c1ccc3c(c1)OCO3)CCc1ccccc1-2	-3	5	26*	4	6
Cc1c(C(=O)OC2CCCC2)[nH]c2c1C(=O)CC(c1ccco1)C2 (configuration not stated)	-8	3	10	0	132*
CCOC(=O)c1ccc(N2C(=O)c3n[nH]c(C)c3C2c2ccc(OC)c(OC)c2)cc1 (configuration not stated)	6	0	38*	0	2
c1ccc(-c2nnc(SCC3CCCCO3)nc2-c2ccccc2)cc1 (configuration not stated)	-2	2	2	0	2
O=C1NC(=Nc2ccccc2)S/C1=C\C=C\c1ccco1	-3	-1	17*	0	4
CCOc1ncccc1C(=O)NCc1ccc(OC)cc1	5	5	36*	1	24
COc1cc(C2C=C(c3cccs3)Nc3ncnn32)cc(OC)c1OC (configuration not stated)	2	9	3	2	119*
O=C(O)CNc1ccc(S(=O)(=O)C(F)(F)F)cc1[N+](=O)[O-]	nt	nt	nt	nt	-4
CN(C1CCCCC1)S(=O)(=O)c1ccc(C(=O)N2CCN(c3nc4ccccc4s3)CC2)cc1	-6	-1	3	3	2
COc1ccc(-c2cc(C(=O)N3CCN(c4ccccc4)CC3)c3ccccc3n2)cc1OC	-4	8	2	8	0
O=C(/C=C/c1ccccc1)N1CCN(c2cccc(Cl)n2)CC1	-10	5	2	1	nt
O=C(NC(=S)Nc1ccc2oc(=O)ccc2c1)c1cc2ccccc2o1	nt	nt	nt	nt	1
OC(CNCC(c1ccc(Cl)cc1Cl)c1c[nH]c2ccccc12)c1ccccc1 (configuration not stated)	6	0	11*	0	-3
Brc1ccc2c(c1)C(C1=NCCN1)c1ccccc1CS2 (configuration not stated)	6	1	24	1	51*
CCOC(=O)C(C)Sc1ncc(-c2ccccc2)cn1 (configuration not stated)	-3	2	2	0	1
Cc1cccc(C)c1NC(=O)CSc1nc(-c2ccco2)cc(C(F)(F)F)n1	5	0	41*	0	4
c1ccc(CNc2ncnc3c2cnn3-c2ccccc2)cc1	1	4	54*	0	12
CCOC(=O)COc1cc(-n2c(=S)[nH]c3cc(OC)c(OC)cc3c2=O)c(Cl)cc1Cl	-3	0	9.2*	0	-2
